Assay [1] deals with Human immunodeficiency virus type 1 integrase (Human immunodeficiency virus 1, UniProt Q7ZJM1). Briefly: Inhibition of HIV1 recombinant integrase by electrochemiluminescent-based high-throughput strand transfer assay. The method in brief:
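Biotinylated, 3′-end-preprocessed donor DNA incubated 30 min at 37°C with 250 nM recombinant integrase; compound added, strand transfer started with ruthenium-labeled duplex target DNA, 60 min at 37°C; electrochemiluminescence read. IC50 as mean ± SD of ≥3 independent experiments, or single experiment where footnoted.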

Assay [2] in a line: Inhibition of HIV1 RNase H by FRET high-throughput assay. Also noted: species or system Human immunodeficiency virus 1. The method in brief:
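3′-fluorescein/5′-DABCYL RNA/DNA hybrid (0.16 nM) preincubated with compound; reaction started with 7.5 nM HIV-1 RNase H, 30 min at room temperature, EDTA quench, fluorescence intensity read. IC50 as mean ± SD of ≥3 independent experiments, or single experiment where footnoted.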

The test system of assay [3] is Human immunodeficiency virus 1. Description: Selectivity, ratio of IC50 for HIV1 recombinant integrase to IC50 for HIV1 RNase H.
In assay [4] the test system is Human immunodeficiency virus 1. Description: Selectivity, ratio of IC50 for HIV1 RNase H to IC50 for HIV1 recombinant integrase. In a few lines:
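Ratio of the IC50s from two assays run on the same compounds. Integrase: a biotinylated 3′-preprocessed donor DNA was preincubated 30 min at 37°C with 250 nM recombinant HIV-1 integrase. Compound was then added, ruthenium-labelled target DNA started strand transfer, 60 min at 37°C, electrochemiluminescent read-out. RNase H: 0.16 nM 3′-fluorescein/5′-DABCYL RNA/DNA hybrid with 7.5 nM enzyme, 30 min at room temperature, EDTA quench, FRET fluorescence.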

In assay [5] the target is Human immunodeficiency virus type 1 integrase (Human immunodeficiency virus 1) (UniProt Q7ZJM1). Briefly: Selectivity for inhibition of HIV1 recombinant integrase strand transfer activity over 3'-end processing.

The values below come from ChEMBL document CHEMBL1151461, “Madurahydroxylactone derivatives as dual inhibitors of human immunodeficiency virus type 1 integrase and RNase H” (Antimicrob Agents Chemother, 2008).

SMILES strings stand for the structures.

Sequence of Human immunodeficiency virus type 1 integrase (Q7ZJM1 whole entry): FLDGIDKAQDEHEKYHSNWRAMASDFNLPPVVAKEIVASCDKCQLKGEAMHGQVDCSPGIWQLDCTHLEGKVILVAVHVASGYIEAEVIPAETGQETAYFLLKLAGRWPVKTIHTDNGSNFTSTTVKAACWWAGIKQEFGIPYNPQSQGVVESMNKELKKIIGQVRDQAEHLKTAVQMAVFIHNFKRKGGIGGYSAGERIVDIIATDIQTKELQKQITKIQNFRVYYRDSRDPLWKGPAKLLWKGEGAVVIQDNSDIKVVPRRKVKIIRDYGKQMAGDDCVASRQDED
Sequence of Human immunodeficiency virus type 1 integrase (Human immunodeficiency virus 1) (Q7ZJM1 as listed by the source): as the sequence (Q7ZJM1 whole entry) above

As for `COc1c2c(c(O)c3c1C(=O)c1c(cc(O)c(C)c1O)C3=O)-c1c(cc(C(=O)O)c(C(=O)O)c1O)CC2`, the results for the half-maximal inhibitory concentration (IC50) in assay [1] and in assay [2] were 13.2 µM and 3.48 µM, respectively.
Turning to `COc1c2c(c(O)c3c1C(=O)c1c(cc(O)c(C)c1O)C3=O)-c1c(cc(/C=N/NC(C)(C)C)c(C(=O)O)c1O)CC2`, in assay [3], the Ratio IC50 is more than 100. Besides, the values for the IC50 in assay [1] and in assay [2] were 122 µM and 0.69 µM, respectively.
Regarding `COc1c2c(c(O)c3c1C(=O)c1c(cc(O)c(C)c1O)C3=O)-c1c(cc(/C=N/NS(=O)(=O)c3ccc(C)cc3)c(C(=O)O)c1O)CC2`, the values for the IC50 in assay [1] and in assay [2] were 22 µM and 5.88 µM, respectively.
Take `COc1c2c(c(O)c3c1C(=O)c1c(cc(O)c(C)c1O)C3=O)-c1c(cc3c(c1O)C(=O)N(N(C)C)C3O)CC2` (centres undefined): the IC50 is 7.7 µM in assay [1] and 6.97 µM in assay [2].
With `CCCn1ncc2cc3c(c(OC(C)=O)c2c1=O)-c1c(c(OC)c2c(c1OC(C)=O)C(=O)c1cc(OC(C)=O)c(C)c(OC(C)=O)c1C2=O)CC3`, the IC50 in assay [1] is more than 333 µM; in assay [2], 10.5 µM.
As for `COc1c2c(c(O)c3c1C(=O)c1c(cc(O)c(C)c1O)C3=O)-c1c(cc3cnn(C(=N)N)c(=O)c3c1O)CC2`, the IC50 in assay [1] was found to be 3.02 µM; in assay [2] it was 5.28 µM.
Consider `COc1c2c(c(O)c3c1C(=O)c1c(cc(O)c(C)c1O)C3=O)-c1c(cc3c(c1O)C(=O)N1CCCNC31)CC2` (centres undefined), for which the IC50 in assay [1] was 56 µM; in assay [2], 7.16 µM.
The matching figures for `COc1c2c(c(O)c3c1C(=O)c1c(cc(O)c(C)c1O)C3=O)-c1c(cc3cn[nH]c(=O)c3c1O)CC2`: 4.06 µM and 4.06 µM.
In the case of `COc1c2c(c(O)c3c1C(=O)c1c(cc(O)c(C)c1O)C3=O)-c1c(cc(/C=N/NC(=O)c3ccccc3O)c(C(=O)O)c1O)CC2`, the IC50 in assay [1] was determined as 6.09 µM; in assay [2] it was 3.54 µM.
With `CCCn1ncc2cc3c(c(O)c2c1=O)-c1c(O)c2c(c(OC)c1CC3)C(=O)c1c(cc(O)c(C)c1O)C2=O`, the IC50 in assay [1] stood at 6.34 µM; in assay [2], 8.96 µM.
As for `COc1c2c(c(O)c3c1C(=O)c1c(cc(O)c(C)c1O)C3=O)-c1c(cc(/C=N/C34CC5CC(CC(C5)C3)C4)c(C(=O)O)c1O)CC2`, the figures for the IC50 in assay [1] and in assay [2] were 37 µM and 9.41 µM, respectively.
With `COc1c2c(c(O)c3c1C(=O)c1c(cc(O)c(C)c1O)C3=O)-c1c(cc3cnn(CC(=O)O)c(=O)c3c1O)CC2`, the IC50 in assay [1] came to 4.62 µM; in assay [2], 10.2 µM.
As to `COc1c2c(c(O)c3c1C(=O)c1c(cc(O)c(C)c1O)C3=O)-c1c(cc3cnn(-c4ccc(C(=O)O)cc4)c(=O)c3c1O)CC2`, the IC50 amounted to 3.45 µM in assay [1] and 9.11 µM in assay [2].
As to `CCCn1ncc2cc3c(c(O)c2c1=O)-c1c(O)c2c(c(OC)c1CC3)C(=O)c1c(cc(OC(=O)OC)c(C)c1OC(C)=O)C2=O`, the IC50 in assay [1] was more than 333 µM; in assay [2], 8.98 µM.
For `COc1c2c(c(O)c3c1C(=O)c1c(cc(O)c(C)c1O)C3=O)-c1c(cc3c(c1O)C(=O)N1C(C(=O)O)CSC31)CC2` (centres undefined), the IC50 came out at 20 µM in assay [1] and 15.7 µM in assay [2].
As for `COc1c2c(c(OC(C)=O)c3c1C(=O)c1c(cc(OC(C)=O)c(C)c1OC(C)=O)C3=O)-c1c(cc3cnn(-c4ccccc4)c(=O)c3c1OC(C)=O)CC2`, in assay [3], the Ratio IC50 was 100. In addition, the results for the IC50 in assay [1] and in assay [2] were more than 333 µM and 3.14 µM, respectively.
Turning to `COc1c2c(c(O)c3c1C(=O)c1c(cc(O)c(C)c1O)C3=O)-c1c(cc(/C=N/NC(=N)N)c(C(=O)O)c1O)CC2`, the IC50 in assay [1] came to 3.15 µM; in assay [2], 5.65 µM.
With `COc1c2c(c(O)c3c1C(=O)c1c(cc(O)c(C)c1O)C3=O)-c1c(cc3c(c1O)C(=O)N1c4ccccc4CNC31)CC2` (centres undefined), the Ratio IC50 in assay [3] is 100. Further, the IC50 was 108 µM in assay [1] and 0.78 µM in assay [2].
Take `COc1c2c(c(O)c3c1C(=O)c1c(cc(O)c(C)c1O)C3=O)-c1c(cc(/C=N/Nc3ccc([N+](=O)[O-])cc3)c(C(=O)O)c1O)CC2`: the IC50 in assay [1] worked out at 2.2 µM; in assay [2], 14 µM.
Take `COc1c2c(c(O)c3c1C(=O)c1c(cc(O)c(C)c1O)C3=O)-c1c(cc3cnn(CCOC(C)=O)c(=O)c3c1O)CC2`: the IC50 in assay [1] was found to be 6.28 µM; in assay [2] it was 8.63 µM.
Turning to `COc1c2c(c(O)c3c1C(=O)c1c(cc(O)c(C)c1O)C3=O)-c1c(cc3cnn(-c4ccccc4)c(=O)c3c1O)CC2`, the values for the IC50 in assay [1] and in assay [2] were 0.41 µM and 2.58 µM, respectively. For the same compound, the Ratio IC50 in assay [4] was determined as 100. Moreover, the fold change (FC) in assay [5] worked out at 20.
`COc1c2c(c(O)c3c1C(=O)c1c(cc(O)c(C)c1O)C3=O)-c1c(cc3c(c1O)C(=O)N1c4ccccc4SC31)CC2` (centres undefined): the Ratio IC50 was 10 in assay [3] and 100 in assay [4]. Moreover, the IC50 came to 96 µM in assay [1] and 0.31 µM in assay [2].
As for `COC(=O)Oc1cc2c(c(O)c1C)C(=O)c1c(OC)c3c(c(O)c1C2=O)-c1c(cc2cnn(-c4ccccc4)c(=O)c2c1O)CC3`, the Ratio IC50 in assay [3] turned out to be 100. The IC50 in assay [1] amounted to 200 µM; in assay [2], 1.43 µM.
Consider `COc1c2c(c(OCc3ccccc3)c3c1C(=O)c1c(cc(OCc4ccccc4)c(C)c1OCc1ccccc1)C3=O)-c1c(cc3cnn(CC(=O)O)c(=O)c3c1OCc1ccccc1)CC2`, for which the results for the IC50 in assay [1] and in assay [2] were 106 µM and 22.4 µM, respectively.
As to `CO/N=C/c1cc2c(c(O)c1C(=O)O)-c1c(O)c3c(c(OC)c1CC2)C(=O)c1c(cc(O)c(C)c1O)C3=O`, the IC50 is 12.5 µM in assay [1] and 10.1 µM in assay [2].
For the compound `COc1c2c(c(O)c3c1C(=O)c1c(cc(O)c(C)c1O)C3=O)-c1c(cc(/C=N/NC(=O)c3ccccc3)c(C(=O)O)c1O)CC2`, the IC50 in assay [1] was 14.6 µM; in assay [2], 3.1 µM.
The matching figures for `COc1c2c(c(O)c3c1C(=O)c1c(cc(O)c(C)c1O)C3=O)-c1c(cc(C3NCc4ccccc4N3)c(C(=O)O)c1O)CC2` (centres undefined): 40 µM and 5.86 µM.
As to `CCOC(=O)Cn1ncc2cc3c(c(O)c2c1=O)-c1c(O)c2c(c(OC)c1CC3)C(=O)c1c(cc(O)c(C)c1O)C2=O`, the IC50 is 2.67 µM in assay [1] and 2.11 µM in assay [2].

In general, IC50 refers to the midpoint of a concentration-inhibition curve.
